Assay results reported in ChEMBL document CHEMBL3997809, “Design and synthesis of a new series of 3,5-disubstituted isoxazoles active against Trypanosoma cruzi and Leishmania amazonensis” (Eur J Med Chem, 2017).
Activity calls are given as the source filed them. The rule behind the calls is not given here.

Assays:
[1] = Cytotoxicity against human THP1 cells assessed as reduction in cell viability after 72 hrs by MTT assay; type: cell-based; details: THP-1 cells
How it was run: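 PMA-differentiated THP-1 cells exposed to serial dilutions from 15.6 to 500 µM for 72 h at 37 °C, 5% CO2. Viability by MTT reduction to formazan, dissolved in DMSO, OD 540 nm. Gives CC50.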

Leishmania amazonensis [2] = assay: Growth inhibition of Leishmania amazonensis MHOM/BR/77/LTB0016 amastigote forms expressing beta-galactosidase infected in human THP1 cells at 2 uM after 48 hrs relative to control; type: functional; details: MHOM/BR/77/LTB0016, THP-1, 48 h, read-out: GI
How it was run: (§1)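 THP-1 cells seeded at 4.0 × 10^4 cells/well and differentiated with PMA 100 ng/ml for 72 h. Promastigotes (4-day culture) opsonized 1 h at 34 °C in RPMI-1640 with 10% heat-inactivated human B+ serum. Infection at 10:1 parasite/cell for 3 h at 34 °C, washed, then 24 h for amastigote transformation. Compound treatment in triplicate for 48 h at 34 °C. Read-out: CPRG 100 µM with 0.1% NP-40, 16 h, OD 570/630 nm. Negative control DMSO 1%.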

[3] = Selectivity index, ratio of CC50 for human THP1 cells to IC50 for Leishmania amazonensis MHOM/BR/77/LTB0016 amastigote forms expressing beta-galactosidase infected in human THP1 cells; type: toxicity, cell-based; details: read-out: Ratio CC50/IC50
How it was run: (§2)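 Ratio of CC50 from the 72 h MTT assay in PMA-differentiated THP-1 cells to IC50 against intracellular amastigotes in THP-1 cells measured by CPRG read-out after 48 h.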

Leishmania amazonensis [4] = assay: Antileishmanial activity against Leishmania amazonensis MHOM/BR/77/LTB0016 amastigote forms expressing beta-galactosidase infected in human THP1 cells after 48 hrs; type: functional, cell-based; details: MHOM/BR/77/LTB0016, THP-1, 48 h; how it was run: as §1
Trypanosoma cruzi [5] = assay: Growth inhibition of Trypanosoma cruzi Tulahuen amastigote forms infected in human THP1 cells at 20 uM after 48 hrs relative to control; type: functional; details: THP-1, 48 h, read-out: GI
How it was run: (§3)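 PMA-differentiated THP-1 macrophages (4.0 × 10^4 cells/well, 100 ng/ml, 72 h) infected with trypomastigotes at 2:1 parasite/cell overnight at 37 °C. Washed, then 24 h more for amastigote transformation. Compounds added in triplicate for 48 h at 37 °C, 5% CO2. Read-out: CPRG 100 µM with 0.1% NP-40 for 16 h, OD 570/630 nm. Negative control DMSO 1%.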

[6] = Selectivity index, ratio of CC50 for human THP1 cells to IC50 for Trypanosoma cruzi Tulahuen amastigote forms infected in human THP1 cells; type: toxicity, cell-based; details: read-out: Ratio CC50/IC50; how it was run: as §2
Leishmania infantum = assay: Growth inhibition of Leishmania infantum MHOM/BR/74/PP75 amastigote forms expressing beta-galactosidase infected in human THP1 cells at 50 uM after 48 hrs relative to control; type: functional; details: MHOM/BR/74/PP75, THP-1, 48 h, read-out: GI; how it was run: as §1
Trypanosoma cruzi [7] = assay: Trypanocidal activity against Trypanosoma cruzi Tulahuen amastigote forms infected in human THP1 cells after 48 hrs; type: functional, cell-based; details: THP-1, 48 h; how it was run: as §3
Trypanosoma cruzi [8] = assay: Growth inhibition of Trypanosoma cruzi Tulahuen amastigote forms infected in human THP1 cells at 100 uM after 48 hrs relative to control; type: functional; details: THP-1, 48 h, read-out: GI; how it was run: as §3
Leishmania amazonensis [9] = assay: Growth inhibition of Leishmania amazonensis MHOM/BR/77/LTB0016 amastigote forms expressing beta-galactosidase infected in human THP1 cells at 100 uM after 48 hrs relative to control; type: functional; details: for inhibition of growth at 100 µM: MHOM/BR/77/LTB0016, THP-1, 48 h, read-out: GI; how it was run: as §1
Trypanosoma cruzi [10] = assay: Trypanocidal activity against Trypanosoma cruzi Tulahuen trypomastigote forms at 3.9 to 250 uM after 72 hrs by MTT assay; type: functional
How it was run: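 Culture-derived Tulahuen trypomastigotes raised from infected L929 cells, 1.5 × 10^6 parasites/well. Compounds serially diluted from 250 to 3.9 µM, incubated 72 h at 37 °C, 5% CO2. Viability by MTT, OD 540 nm after dissolving formazan in DMSO. Negative control DMSO 1%.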

Trypanothione reductase = Trypanothione reductase (Trypanosoma cruzi, UniProt P28593); assay: Inhibition of Trypanosoma cruzi trypanothione reductase expressed in Escherichia coli BL21(DE3) using T(S)2 as substrate incubated for 30 mins in presence of NADPH measured for 30 mins
Trypanothione reductase, sequence (P28593 whole entry): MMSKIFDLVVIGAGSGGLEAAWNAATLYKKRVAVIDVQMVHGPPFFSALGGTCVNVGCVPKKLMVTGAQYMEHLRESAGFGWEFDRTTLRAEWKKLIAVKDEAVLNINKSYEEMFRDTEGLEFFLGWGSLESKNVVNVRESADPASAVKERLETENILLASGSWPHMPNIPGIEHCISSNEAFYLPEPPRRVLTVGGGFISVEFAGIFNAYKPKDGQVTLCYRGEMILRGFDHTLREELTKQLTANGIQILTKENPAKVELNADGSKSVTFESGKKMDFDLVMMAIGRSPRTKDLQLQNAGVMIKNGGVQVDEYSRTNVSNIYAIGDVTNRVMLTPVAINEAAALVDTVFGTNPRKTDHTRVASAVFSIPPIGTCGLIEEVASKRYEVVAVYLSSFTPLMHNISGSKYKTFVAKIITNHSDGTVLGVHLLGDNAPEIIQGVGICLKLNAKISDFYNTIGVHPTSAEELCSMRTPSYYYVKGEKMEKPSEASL
How it was run: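 Enzyme purified by affinity chromatography. Then T(S)2 1 µM and compound in DMSO added, 30 min at 27 °C, followed by further DTNB. A412 followed for 30 min. Negative control DMSO 1%.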

Trypanosoma cruzi [11] = assay: Antitrypanosomal activity against Trypanosoma cruzi trypomastigote forms; type: functional
Trypanosoma cruzi [12] = assay: Growth inhibition of Trypanosoma cruzi Tulahuen amastigote forms infected in human THP1 cells at 100 uM using compound after 1 week storage measured after 48 hrs; type: functional, cell-based
[13] = Chemical stability in DMSO after 1 week by mass spectrometric analysis; type: physicochemical; details: 168 h

Structure (SMILES)	CC50 at 72 h [1] [µM]	IC50 (Leishmania amazonensis [4]) [µM]	IC50 (Trypanosoma cruzi [7]) [µM]	inhibition of growth at 100 µM (Trypanosoma cruzi [8]) [%]	inhibition of growth at 100 µM (Leishmania amazonensis [9]) [%]	Activity (Trypanosoma cruzi [10])	further results
C[C@@H]1[C@H](O)[C@@H](C)/C=C/C=C/C=C/C=C/C=C/C=C/C=C/[C@H](O[C@@H]2O[C@H](C)[C@@H](O)[C@H](N)[C@@H]2O)C[C@@H]2O[C@](O)(C[C@@H](O)C[C@@H](O)[C@H](O)CC[C@@H](O)C[C@@H](O)CC(=O)O[C@H]1C)C[C@H](O)[C@H]2C(=O)O [AMPHOTERICIN B]	27.9	0.14	–	–	–	–	inhibition of growth at 2 µM (Leishmania amazonensis [2]): 81.6%; selectivity ratio [3]: 199
O=C(Cn1ccnc1[N+](=O)[O-])NCc1ccccc1 [BENZNIDAZOLE]	> 500	–	–	–	–	–	inhibition of growth at 20 µM (Trypanosoma cruzi [5]): 85.9%; selectivity ratio [6]: > 49.1
ClCc1ccc(-c2cc(-c3ccc4c(c3)OCO4)no2)cc1	182	5.08	1.13	95.8	57.7	inactive	inhibition of growth at 50 µM (Leishmania infantum): 9.01%; IC50 (Trypanothione reductase): > 100 µM; selectivity ratio [6]: 161; selectivity ratio [3]: 35.8
COc1ccc(-c2cc(CO)on2)cc1	–	–	> 100	9.32	–	inactive	–
COc1ccc(-c2cc(-c3ccc(CO)cc3)on2)cc1OC	–	–	> 100	14.2	–	inactive	–
O=C(O)c1cc(-c2ccccc2)no1	–	–	–	0	–	inactive	–
OCc1ccc(-c2cc(-c3ccc(F)cc3)no2)cc1	–	–	> 100	10.6	–	inactive	–
c1ccc(-c2cc(-c3ccc4c(c3)OCO4)no2)cc1	> 500	–	23	64.8	–	inactive	growth inhibition (GI) (Leishmania amazonensis [9]): inactive; selectivity ratio [6]: > 21.7
O=[N+]([O-])c1ccc(-c2cc(CO)on2)cc1	–	> 100	> 100	12.2	4.98	inactive	–
COc1ccc(-c2cc(-c3ccc(CO)cc3)on2)cc1	–	–	> 100	5.77	–	inactive	–
c1ccc(-c2cc(-c3ccccc3)on2)cc1 [3,5-DIPHENYLISOXAZOLE]	–	> 100	> 100	29.4	6.03	inactive	–
CC(=O)OC[C@H]1O[C@H](OCc2cc(-c3ccc4c(c3)OCO4)no2)[C@H](OC(C)=O)[C@@H](OC(C)=O)[C@@H]1OC(C)=O	–	> 100	> 100	3.15	2.05	inactive	–
COc1cc([C@@H]2O[C@@H](c3cc(OC)c(OC)c(OC)c3)[C@H](C)[C@H]2C)cc(OC)c1OC [GRANDISIN]	–	–	–	–	–	–	IC50 (Trypanosoma cruzi [11]): 3.7 µM
OCc1ccc(-c2cc(-c3ccc4c(c3)OCO4)no2)cc1	70.2	–	5.26	65	0	inactive	IC50 (Trypanothione reductase): > 100 µM; selectivity ratio [6]: 13.3
O=[N+]([O-])c1ccc(-c2cc(-c3ccc(CO)cc3)on2)cc1	–	–	> 100	15.9	–	inactive	–
CC(C)(C)OC(=O)Nc1ccc(-c2cc(-c3ccccc3)no2)cc1	–	–	–	0	–	inactive	–
COc1ccc([C@H]2O[C@@H](c3ccc(OC)c(OC)c3)[C@@H](C)[C@@H]2C)cc1OC	–	–	–	–	–	–	IC50 (Trypanosoma cruzi [11]): 2.3 µM
COc1ccc(-c2cc(CN=[N+]=[N-])on2)cc1	< 15.6	–	–	60.4	–	inactive	growth inhibition (GI) (Trypanosoma cruzi [12]): inactive; Stability [13]: Unstable
OCc1ccc(-c2cc(-c3ccccc3)no2)cc1	–	–	> 100	7.01	–	inactive	–
OC[C@H]1O[C@H](OCc2cc(-c3ccccc3)no2)[C@H](O)[C@@H](O)[C@@H]1O	–	> 100	> 100	7.3	4.57	inactive	–
OCc1cc(-c2ccc(F)cc2)no1	–	> 100	> 100	8.27	3.35	inactive	–
CC(=O)OCc1ccc(-c2cc(-c3ccc4c(c3)OCO4)no2)cc1	> 500	> 100	23.2	47.6	15.7	inactive	selectivity ratio [6]: > 21.5
Nc1ccc(-c2cc(-c3ccccc3)no2)cc1	407	–	90.4	73	–	inactive	selectivity ratio [6]: 4.5
OC[C@H]1O[C@H](OCc2cc(-c3ccc4c(c3)OCO4)no2)[C@H](O)[C@@H](O)[C@@H]1O	–	> 100	> 100	2.93	3.82	inactive	–
CC(=O)Nc1ccc(-c2cc(-c3ccccc3)no2)cc1	–	–	–	0	–	inactive	–
Cc1ccc(-c2cc(-c3ccc4c(c3)OCO4)no2)cc1	81.3	> 100	1.74	81.7	28.1	inactive	IC50 (Trypanothione reductase): > 100 µM; selectivity ratio [6]: 46.7
COc1ccc(-c2cc(CO)on2)cc1OC	–	–	–	0	–	inactive	–
OCc1cc(-c2ccc3c(c2)OCO3)no1	–	–	> 100	1.95	–	inactive	–
CC(=O)OC[C@H]1O[C@H](OCc2cc(-c3ccccc3)no2)[C@H](OC(C)=O)[C@@H](OC(C)=O)[C@@H]1OC(C)=O	–	> 100	> 100	1.16	2.06	inactive	–
OCc1cc(-c2ccccc2)no1	–	–	> 100	7.57	–	inactive	–
